According to ChEMBL document CHEMBL1149196 (J Med Chem, 2004):

Experiments:
[1] = biological target: Sodium-dependent dopamine transporter (Rattus norvegicus, UniProt P23977); assay: Ability to inhibit high affinity uptake of [3H]DA at Dopamine transporter (DAT) using rat brain striatum; assay type: tissue-based
Method in brief: (§1)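 Rat synaptosomal (P2) uptake: striatum for DAT, midbrain for SERT, parietal/occipital cortex for NET, in modified KRH pH 7.4 with nialamide. Drug preincubated 30 min at 4 °C, then 15 min at 37 °C. [3H]amine final ~5 nM (DA, 5-HT) or 9 nM (NE), 5 min uptake, stopped with cold Na-free buffer and filtered. Background from 0 °C tubes. IC50 converted to Ki by Cheng–Prusoff. Mean ± SE, ≥3 experiments.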

[2] = biological target: T1, Sodium-dependent serotonin transporter (Rattus norvegicus, UniProt P31652); assay: (§2) Ability to inhibit high affinity uptake of [3H]-5-HT at Serotonin transporter (SERT) using rat midbrain; assay type: tissue-based; method in brief: as §1
Target sequence in this assay (P31652 whole entry): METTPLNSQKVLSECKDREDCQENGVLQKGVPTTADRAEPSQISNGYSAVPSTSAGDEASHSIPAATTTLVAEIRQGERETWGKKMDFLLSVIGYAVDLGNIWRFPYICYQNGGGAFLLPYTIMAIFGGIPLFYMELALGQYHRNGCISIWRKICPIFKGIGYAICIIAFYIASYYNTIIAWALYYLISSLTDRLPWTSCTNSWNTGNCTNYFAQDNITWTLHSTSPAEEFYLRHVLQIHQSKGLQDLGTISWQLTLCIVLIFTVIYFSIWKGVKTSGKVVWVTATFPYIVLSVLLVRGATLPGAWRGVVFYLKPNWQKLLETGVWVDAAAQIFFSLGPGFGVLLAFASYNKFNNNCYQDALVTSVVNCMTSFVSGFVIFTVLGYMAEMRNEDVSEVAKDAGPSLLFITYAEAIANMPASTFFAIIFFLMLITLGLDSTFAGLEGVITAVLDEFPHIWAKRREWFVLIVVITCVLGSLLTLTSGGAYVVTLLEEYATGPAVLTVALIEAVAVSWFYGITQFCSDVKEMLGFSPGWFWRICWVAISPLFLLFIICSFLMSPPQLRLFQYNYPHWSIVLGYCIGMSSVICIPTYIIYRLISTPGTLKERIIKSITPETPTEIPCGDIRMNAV

[3] = biological target: Norepinephrine transporter (Rattus norvegicus, UniProt Q9WTR4); assay: Ability to inhibit high affinity uptake of [3H]NE at Norepinephrine transporter (NET) using rat brain parietal/occipital cortex; assay type: tissue-based; method in brief: as §1
[4] = biological target: Monoamine transporters; serotonin & dopamine (Rattus norvegicus) (UniProt P31652+P23977); assay: Ratio of affinity for serotonin transporter to that of dopamine transporter; assay type: protein assay
Method in brief: (§3)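 Ratios of Ki values from rat synaptosomal [3H]amine uptake inhibition at SERT (midbrain), DAT (striatum) and NET (parietal/occipital cortex). Ki came from IC50 via Cheng–Prusoff.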

[5] = biological target: Monoamine transporters; Norepinephrine & serotonin (Rattus norvegicus) (UniProt P31652+Q9WTR4); assay: Ratio of affinity for Norepinephrine transporter to that of Serotonin transporter; assay type: protein assay; method in brief: as §3
[6] = biological target: T1, Sodium-dependent serotonin transporter; assay: as §2; assay type: tissue-based; remark: listed apart in the source
Method in brief: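 Rat midbrain P2 synaptosomes in ice-cold modified KRH buffer (pH 7.4, with 0.01 mM nialamide). Drug preincubated 30 min at 4 °C, then 15 min at 37 °C. Uptake started with ~5 nM [3H]5-HT (final) and run 5 min. Stopped with cold sodium-free glucosamine buffer and GF/C filtration. IC50 by LIGAND, converted to Ki by Cheng–Prusoff. Mean ± SE of ≥3 experiments.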
Target sequence in this assay (P31652 whole entry, looked up): as the sequence (P31652 whole entry) above

Sequence of Monoamine transporters; serotonin & dopamine (Rattus norvegicus) (P23977 whole entry, looked up): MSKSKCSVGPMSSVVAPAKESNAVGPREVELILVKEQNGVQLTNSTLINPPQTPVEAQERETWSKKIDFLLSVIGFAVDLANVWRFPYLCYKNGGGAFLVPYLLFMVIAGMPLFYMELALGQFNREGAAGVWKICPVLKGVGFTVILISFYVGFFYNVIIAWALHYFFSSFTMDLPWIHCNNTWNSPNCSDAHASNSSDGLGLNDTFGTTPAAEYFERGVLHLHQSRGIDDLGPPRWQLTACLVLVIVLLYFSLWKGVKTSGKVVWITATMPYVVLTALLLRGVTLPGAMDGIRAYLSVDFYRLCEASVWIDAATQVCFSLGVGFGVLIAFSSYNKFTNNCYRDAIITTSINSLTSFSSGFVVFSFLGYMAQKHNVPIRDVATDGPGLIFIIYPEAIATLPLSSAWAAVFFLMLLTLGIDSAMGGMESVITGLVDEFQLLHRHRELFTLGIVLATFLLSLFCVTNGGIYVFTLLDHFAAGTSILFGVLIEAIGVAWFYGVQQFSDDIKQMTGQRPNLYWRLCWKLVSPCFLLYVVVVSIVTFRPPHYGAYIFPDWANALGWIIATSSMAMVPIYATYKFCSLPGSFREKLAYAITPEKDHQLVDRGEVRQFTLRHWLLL
Sequence of Monoamine transporters; serotonin & dopamine (Rattus norvegicus) (P31652 whole entry, looked up): as the sequence (P31652 whole entry) above
Sequence of Sodium-dependent dopamine transporter (P23977 whole entry): as the sequence (P23977 whole entry, looked up) above
Sequence of Norepinephrine transporter (Q9WTR4 whole entry): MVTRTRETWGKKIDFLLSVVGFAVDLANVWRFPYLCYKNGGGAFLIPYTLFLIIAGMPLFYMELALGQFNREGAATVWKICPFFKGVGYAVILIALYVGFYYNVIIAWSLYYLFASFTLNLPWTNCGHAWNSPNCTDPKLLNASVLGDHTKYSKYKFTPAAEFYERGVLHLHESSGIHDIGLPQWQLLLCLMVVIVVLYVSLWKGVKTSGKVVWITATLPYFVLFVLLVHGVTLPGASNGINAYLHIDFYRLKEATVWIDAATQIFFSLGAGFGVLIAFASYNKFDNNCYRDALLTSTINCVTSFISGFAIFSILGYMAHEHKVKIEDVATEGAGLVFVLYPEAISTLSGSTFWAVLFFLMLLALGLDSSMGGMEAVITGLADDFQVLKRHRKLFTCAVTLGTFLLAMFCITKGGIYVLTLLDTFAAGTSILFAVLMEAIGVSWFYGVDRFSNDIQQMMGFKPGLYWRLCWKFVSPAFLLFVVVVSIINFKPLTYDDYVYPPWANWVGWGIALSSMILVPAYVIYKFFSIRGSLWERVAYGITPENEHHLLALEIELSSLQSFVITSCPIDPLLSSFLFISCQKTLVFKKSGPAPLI

CN1CC[C@H](c2ccc(Cl)cc2)[C@@H](CCCO)C1
Ki [1]: 16 nM | Ki [2]: 2810 nM | Ki [3]: 564 nM | Ratio [4]: 175 | Ratio [5]: 0.2

C=CCOC[C@H]1CN(C)CC[C@@H]1c1ccc(Cl)cc1
Ki [1]: 60 nM | Ki [2]: 231 nM | Ki [3]: 20 nM | Ratio [4]: 3.9 | Ratio [5]: 0.087

CN1CC[C@H](c2ccc(Cl)cc2)[C@@H](COC(=O)NC23CC4CC(CC(C4)C2)C3)C1
Ki [1]: 56 nM | Ki [2]: 37 nM | Ki [3]: 56 nM | Ratio [4]: 0.66 | Ratio [5]: 1.5

CN1CC[C@H](c2ccc(Cl)cc2)[C@@H](CCC(=O)O)C1
Ki [1]: 1300 nM | Ki [2]: 4540 nM | Ki [3]: 425 nM | Ratio [4]: 3.5 | Ratio [5]: 0.094

CCNC(=O)OC[C@H]1CN(C)CC[C@@H]1c1ccc(Cl)cc1
Ki [1]: 181 nM | Ki [2]: 854 nM | Ki [3]: 100 nM | Ratio [4]: 4.7 | Ratio [5]: 0.12

CN1CC[C@H](c2ccc(Cl)cc2)C(C(=O)N(C)C)C1 (some centres not stated)
Ki [1]: 2140 nM | Ki [2]: 18900 nM | Ki [3]: 569 nM | Ratio [4]: 8.8 | Ratio [5]: 0.03

CN1CC[C@H](c2ccc(Cl)cc2)[C@@H](CC(=O)N(C)Cc2ccccc2)C1
Ki [1]: 165 nM | Ki [2]: 66 nM | Ki [3]: 32 nM | Ratio [4]: 0.4 | Ratio [5]: 0.49

CN1CC[C@H](c2ccc(Cl)cc2)[C@@H](C(=O)OCCCCCc2ccccc2)C1
Ki [1]: 53 nM | Ki [2]: 1790 nM | Ki [3]: 382 nM | Ratio [4]: 34 | Ratio [5]: 0.21

CN1CC[C@H](c2ccc(Cl)cc2)[C@@H](CCCF)C1
Ki [1]: 43 nM | Ki [2]: 5190 nM | Ki [3]: 356 nM | Ratio [4]: 120 | Ratio [5]: 0.069

CN1CC[C@H](c2ccc(Cl)cc2)C(C(=O)N2CCCC2)C1 (some centres not stated)
Ki [3]: 2000 nM

CN1CC[C@H](c2ccc(Cl)cc2)[C@@H](C(=O)OC(C)(C)C)C1
Ki [1]: 318 nM | Ki [2]: 5750 nM | Ki [3]: 350 nM | Ratio [4]: 18 | Ratio [5]: 0.061

CN1CC[C@H](c2ccc(Cl)cc2)[C@@H](CCC(=O)Nc2ccccc2)C1
Ki [1]: 201 nM | Ki [2]: 354 nM | Ki [3]: 56 nM | Ratio [4]: 1.8 | Ratio [5]: 0.16

CCC[C@H]1CN(C)CC[C@@H]1c1ccc(Cl)cc1
Ki [1]: 20 nM | Ki [2]: 228 nM | Ki [3]: 6.5 nM | Ratio [4]: 11 | Ratio [5]: 0.029

CN1CC[C@H](c2ccc(Cl)cc2)[C@@H](CCC(=O)NC23CC4CC(CC(C4)C2)C3)C1
Ki [1]: 446 nM | Ki [2]: 585 nM | Ki [3]: 152 nM | Ratio [4]: 1.3 | Ratio [5]: 0.26

CN1CC[C@H](c2ccc(Cl)cc2)[C@@H](COC(=O)c2ccccc2)C1
Ki [1]: 273 nM | Ki [2]: 296 nM | Ki [3]: 389 nM | Ratio [4]: 1.1 | Ratio [5]: 1.3

CN1CC[C@H](c2ccc(Cl)cc2)[C@@H](CC(=O)NC23CC4CC(CC(C4)C2)C3)C1
Ki [1]: 706 nM | Ki [2]: 376 nM | Ki [3]: 1080 nM | Ratio [4]: 0.53 | Ratio [5]: 2.9

CN1CC[C@H](c2ccc(Cl)cc2)C(C(=O)Oc2ccccc2)C1 (some centres not stated)
Ki [1]: 906 nM | Ki [2]: 2120 nM | Ki [3]: 2180 nM | Ratio [4]: 2.3 | Ratio [5]: 1

CCOC(=O)C[C@H]1CN(C)CC[C@@H]1c1ccc(Cl)cc1
Ki [1]: 79 nM | Ki [2]: 191 nM | Ki [3]: 101 nM | Ratio [4]: 2.4 | Ratio [5]: 0.53

CN1CC[C@H](c2ccc(Cl)cc2)[C@@H](COC(=O)Nc2ccccc2)C1
Ki [1]: 91 nM | Ki [2]: 1290 nM | Ki [3]: 33 nM | Ratio [4]: 14 | Ratio [5]: 0.026

CN1CC[C@H](c2ccc(Cl)cc2)[C@@H](C(=O)O)C1
Ki [2]: 131000 nM | Ratio [4]: 0.76 | Ki [6]: 282000 nM | Ratio [5]: 2.2

CN1CC[C@H](c2ccc(Cl)cc2)[C@@H](CC(=O)OCCCc2ccccc2)C1
Ki [1]: 36 nM | Ki [2]: 82 nM | Ki [3]: 48 nM | Ratio [4]: 2.3 | Ratio [5]: 0.59

COC(=O)CC[C@H]1CN(C)CC[C@@H]1c1ccc(Cl)cc1
Ki [1]: 68 nM | Ki [2]: 255 nM | Ki [3]: 31 nM | Ratio [4]: 3.8 | Ratio [5]: 0.12

CNC(=O)C[C@H]1CN(C)CC[C@@H]1c1ccc(Cl)cc1
Ki [2]: 2270 nM | Ki [3]: 251 nM | Ratio [4]: 2.5 | Ratio [5]: 0.11

CC(=O)OC[C@H]1CN(C)CC[C@@H]1c1ccc(Cl)cc1
Ki [1]: 599 nM | Ki [2]: 901 nM | Ki [3]: 235 nM | Ratio [4]: 1.5 | Ratio [5]: 0.26

CN1CC[C@H](c2ccc(Cl)cc2)[C@@H](CC(=O)N(C)C)C1
Ki [1]: 16 nM | Ki [2]: 1990 nM | Ki [3]: 46 nM | Ratio [4]: 125 | Ratio [5]: 0.023

CN1CC[C@H](c2ccc(Cl)cc2)[C@@H](CC(=O)O)C1
Ki [1]: 3010 nM | Ki [2]: > 10000 nM | Ki [3]: 3810 nM

CN1CC[C@H](c2ccc(Cl)cc2)[C@@H](CC(=O)NCc2ccccc2)C1
Ki [1]: 270 nM | Ki [2]: 191 nM | Ki [3]: 107 nM | Ratio [4]: 0.71 | Ratio [5]: 0.56

COC(=O)/C=C/[C@H]1CN(C)CC[C@@H]1c1ccc(Cl)cc1
Ki [1]: 53 nM | Ki [2]: 501 nM | Ki [3]: 272 nM | Ratio [4]: 9.5 | Ratio [5]: 0.54
